Drawing on ChEMBL document CHEMBL1142768, “2-(2-Furanyl)-7-phenyl[1,2,4]triazolo[1,5-c]pyrimidin-5-amine analogs as adenosine A2A antagonists: the successful reduction of hERG activity. Part 2” (Bioorg Med Chem Lett, 2005), this text covers Ki, Activity and inhibition for 16 molecules.

Series [1] in a line: Inhibitory constant against Adenosine A2A receptor using [3H]SCH-58261 as radio ligand. On the set-up: species or system Homo sapiens. An outline of the steps: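 Radioligand binding at the adenosine A2A receptor, run in duplicate; Ki reported as the mean of the duplicates.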
In series [2] the test system is Rattus norvegicus. Kind of series: Percent reduction of cataleptic effect in rat upon dosing at 3 mg/kg; 23/47. Type of series: functional. On the set-up: scale not given: the % may be the effect or the level left.
A further series addresses hERG (KCNH2) (Homo sapiens, UniProt Q12809). Kind of series: Percent inhibition of hERG by rubidium efflux FLIPR assay at concentration of 5 ug/mL. Type of series: toxicity. A general note: The hERG channel carries a current that helps repolarise heart muscle cells.
Series [3] has as its system Rattus norvegicus. Kind of series: Percent reduction of cataleptic effect in rat upon dosing at 3 mg/kg; 55/40. Type of series: functional. On the set-up: scale not given: the % may be the effect or the level left.
The test system of series [4] is Rattus norvegicus. Kind of series: Percent reduction of cataleptic effect in rat upon dosing at 3 mg/kg; 34/43. On the set-up: scale not given: the % may be the effect or the level left. The series is classed as functional.
For series [5], the system named is Rattus norvegicus. Kind of series: Percent reduction of cataleptic effect in rat upon dosing at 3 mg/kg; 23/32. The series is classed as functional. On the set-up: scale not given: the % may be the effect or the level left.
Series [6] concerns Rattus norvegicus. Kind of series: Percent reduction of cataleptic effect in rat upon dosing at 3 mg/kg; 45/20. Type of series: functional. On the set-up: scale not given: the % may be the effect or the level left.
In series [7] the test system is Rattus norvegicus. Description: Percent reduction of cataleptic effect in rat upon dosing at 3 mg/kg; 28/0. The series is classed as functional. On the set-up: scale not given: the % may be the effect or the level left.
The test system of series [8] is Rattus norvegicus. Kind of series: Percent reduction of cataleptic effect in rat upon dosing at 3 mg/kg; 36/59. The series is classed as functional. On the set-up: scale not given: the % may be the effect or the level left.
Series [9] relates to Rattus norvegicus. Description: Percent reduction of cataleptic effect in rat upon dosing at 3 mg/kg; 19/46. On the set-up: scale not given: the % may be the effect or the level left. The series is classed as functional.
Series [10] concerns Rattus norvegicus. Kind of series: Percent reduction of cataleptic effect in rat upon dosing at 3 mg/kg; 10/12. The series is classed as functional. On the set-up: scale not given: the % may be the effect or the level left.
The subject of series [11] is Rattus norvegicus. Description: Percent reduction of cataleptic effect in rat upon dosing at 3 mg/kg; 0/23. Type of series: functional. On the set-up: scale not given: the % may be the effect or the level left.
Series [12] has as its system Rattus norvegicus. Description: Percent reduction of cataleptic effect in rat upon dosing at 3 mg/kg; 13/13. On the set-up: scale not given: the % may be the effect or the level left. The series is classed as functional.

hERG (KCNH2), sequence (Q12809 whole entry): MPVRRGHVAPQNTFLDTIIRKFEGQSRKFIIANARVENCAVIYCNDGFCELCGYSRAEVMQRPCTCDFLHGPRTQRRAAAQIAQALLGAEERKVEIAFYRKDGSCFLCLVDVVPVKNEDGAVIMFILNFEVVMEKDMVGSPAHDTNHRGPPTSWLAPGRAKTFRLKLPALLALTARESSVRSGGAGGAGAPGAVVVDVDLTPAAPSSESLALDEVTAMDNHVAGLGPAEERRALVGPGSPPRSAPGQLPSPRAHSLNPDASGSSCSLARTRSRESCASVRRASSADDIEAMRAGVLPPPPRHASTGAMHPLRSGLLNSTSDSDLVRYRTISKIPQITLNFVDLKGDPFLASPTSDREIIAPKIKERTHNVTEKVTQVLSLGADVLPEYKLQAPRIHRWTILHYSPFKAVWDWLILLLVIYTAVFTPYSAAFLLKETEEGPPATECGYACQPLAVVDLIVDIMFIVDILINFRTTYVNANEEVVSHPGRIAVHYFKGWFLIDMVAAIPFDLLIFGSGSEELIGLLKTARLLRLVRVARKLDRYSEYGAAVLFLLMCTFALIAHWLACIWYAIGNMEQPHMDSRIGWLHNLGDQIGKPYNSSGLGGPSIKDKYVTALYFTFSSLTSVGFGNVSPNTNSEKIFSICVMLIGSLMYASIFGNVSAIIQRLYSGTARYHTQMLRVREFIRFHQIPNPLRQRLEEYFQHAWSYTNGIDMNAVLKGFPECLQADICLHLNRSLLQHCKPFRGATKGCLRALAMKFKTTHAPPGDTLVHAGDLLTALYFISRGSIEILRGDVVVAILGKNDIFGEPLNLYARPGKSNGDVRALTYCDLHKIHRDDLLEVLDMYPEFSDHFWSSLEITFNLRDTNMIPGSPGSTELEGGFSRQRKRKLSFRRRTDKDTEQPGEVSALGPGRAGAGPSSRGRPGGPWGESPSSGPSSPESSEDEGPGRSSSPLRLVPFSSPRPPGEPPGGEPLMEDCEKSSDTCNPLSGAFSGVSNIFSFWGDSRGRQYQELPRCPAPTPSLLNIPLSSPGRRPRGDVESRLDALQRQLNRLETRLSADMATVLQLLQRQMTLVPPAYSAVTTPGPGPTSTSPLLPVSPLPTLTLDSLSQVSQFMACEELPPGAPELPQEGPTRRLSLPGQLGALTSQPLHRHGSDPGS

Broadly, the Ki is the dissociation constant of the complex between target and ligand, obtained from inhibition or displacement. What is called inhibition is the drop in the measured response relative to a control, in per cent. In series [1], `Nc1nc(-c2cccc(N3CCN(C(=O)CN4CCOCC4)CC3)c2)cc2nc(-c3ccco3)nn12` returned a Ki of 0.5 nM. The same molecule showed an Activity in the series with Rattus norvegicus [2] of 47%. Further, the inhibition at 5 ug/mL on hERG (KCNH2) turned out to be 5%.

For the molecule `COCCOc1cccc(N2CCN(Cc3cccc(-c4cc5nc(-c6ccco6)nn5c(N)n4)c3)CC2)c1`, the inhibition at 5 ug/mL at hERG (KCNH2) was 68%.

Turning to `COCCOc1ccc(N2CCN(c3cccc(-c4cc5nc(-c6ccco6)nn5c(N)n4)c3)CC2)cc1`, the Ki in series [1] was determined as 1 nM. This molecule had an Activity in the series with Rattus norvegicus [3] of 55%. For the same molecule, the inhibition at 5 ug/mL against hERG (KCNH2) is -4% (not active).

Regarding `CCCCOC(=O)N1CCN(c2cccc(-c3cc4nc(-c5ccco5)nn4c(N)n3)c2)CC1`, in [1], the affinity, expressed as Ki, was 0.5 nM. Moreover, the inhibition at 5 ug/mL on hERG (KCNH2) is -3% (not active). Moreover, in the series on Rattus norvegicus [4], the Activity was 43%.

`Nc1nc(-c2cccc(N3CCN(CCN4CCOCC4)CC3)c2)cc2nc(-c3ccco3)nn12` registered a Ki in series [1] of 1.3 nM. The Activity in the series on Rattus norvegicus [5] is reported as 32%. Moreover, on hERG (KCNH2), the inhibition at 5 ug/mL amounted to 13%.

In turn, `Nc1nc(-c2cccc(N3CCC4(CC3)OCCO4)c2)cc2nc(-c3ccco3)nn12` showed a Ki in series [1] of 0.4 nM. This molecule had an Activity in the series on Rattus norvegicus [6] of 45%. Further, the inhibition at 5 ug/mL on hERG (KCNH2) was 8%.

In the case of `CC1CN(CC(=O)N2CCN(c3cccc(-c4cc5nc(-c6ccco6)nn5c(N)n4)c3)CC2)CCO1` (stereo not drawn), the affinity in series [1] corresponds to a Ki of 0.8 nM. Moreover, the Activity with Rattus norvegicus [7] is given as 28%. Further, the inhibition at 5 ug/mL at hERG (KCNH2) was -3% (not active).

In series [1], `Nc1nc(-c2cccc(N3CCNCC3)c2)cc2nc(-c3ccco3)nn12` came in with a Ki of 5.7 nM.

Molecule `Nc1nc(-c2cccc(N3CCC(=O)CC3)c2)cc2nc(-c3ccco3)nn12` yielded a Ki in series [1] of 1.3 nM.

`Nc1nc(-c2cccc(CO)c2)cc2nc(-c3ccco3)nn12`: on hERG (KCNH2), the inhibition at 5 ug/mL came to 15%.

In the series on Rattus norvegicus [8], `Nc1nc(-c2cccc(N3CCC(N4CCOCC4)CC3)c2)cc2nc(-c3ccco3)nn12` returned an Activity of 59%. For the same molecule, in series [1], the Ki stood at 0.8 nM. Also, the inhibition at 5 ug/mL against hERG (KCNH2) amounted to 1%.

On to `COCCOc1cccc(N2CCN(c3cccc(-c4cc5nc(-c6ccco6)nn5c(N)n4)c3)CC2)c1`, for which the Ki in series [1] stood at 2.3 nM. In the series with Rattus norvegicus [9], this molecule had an Activity of 46%. In addition, the inhibition at 5 ug/mL at hERG (KCNH2) stood at 3%.

In series [1], `CC(C)(C)CNC1CCN(c2cccc(-c3cc4nc(-c5ccco5)nn4c(N)n3)c2)CC1` came in with a Ki of 18 nM. In the series with Rattus norvegicus [10], this molecule displayed an Activity of 12%. The inhibition at 5 ug/mL at hERG (KCNH2) came out at 9%.

As for `CC(C)OC(=O)N1CCN(c2cccc(-c3cc4nc(-c5ccco5)nn4c(N)n3)c2)CC1`, the Ki in [1] came to 1 nM. The Activity with Rattus norvegicus [11] came out at 23%. The inhibition at 5 ug/mL against hERG (KCNH2) came to 8%.

In the case of `COCCOc1ccc(N2CCN(Cc3cccc(-c4cc5nc(-c6ccco6)nn5c(N)n4)c3)CC2)cc1`, the inhibition at 5 ug/mL against hERG (KCNH2) worked out at 81%.

Take `CC(C)S(=O)(=O)N1CCN(c2cccc(-c3cc4nc(-c5ccco5)nn4c(N)n3)c2)CC1`: in [1], the Ki came out at 0.5 nM. In the series with Rattus norvegicus [12], this molecule yielded an Activity of 13%. The inhibition at 5 ug/mL against hERG (KCNH2) came out at 10%.
